Assay outcomes as filed in PubChem BioAssay.
A selection: hits, their analogues and other compounds. The true share with any hit is near 6.4%.
Fibroblast inh: antiproliferative effect on LL 47 fibroblasts – human, LL 47 cells, CellTiter-Glo luminescence, primary screen. 1.1% of 85,000 active. viability, % at 10 µM. LL 47 human lung fibroblast viability, ATP luminescence; active compounds read low. AID 719, 2007;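 active = viability at or below 50% in the single dose screen; inactive = viability above 50%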;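 note: compound exposure lasted 72 h before the ATP readout; 100% = median luminescence of untreated cell-only wells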
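Test system: LL 47 human lung fibroblasts / Quantity: 1,150 cells in each well / Medium: IMEM growth medium with 15% fetal bovine serum / Incubation: 72 h compound exposure at 37 °C after overnight plating / Detection: CellTiter-Glo luminescence measuring cellular ATP / Read-out: % viability versus median cells-only luminescence / Benchmarks: cell-only wells, no compound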
HUVEC prolif 384: inhibitors of HUVEC proliferation, primary screen, cell-based, 384-well | viability, % at 10 µM (by protocol) | 1.1% of 86,000 active | CellTiter-Glo luminescence, 72 h; active compounds read low | AID 648, 2007;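 active = viability at or below 30%; inactive = viability above 30%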;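 note: 100% = median luminescence of DMSO-only cell control wells on each plate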
H69AR growth 86K: proliferation blockers of H69AR lung cancer cells, primary screen, cell-based, human, 86K library | H69AR lung tumor viability, ATP luminescence, 72 h; active compounds read low | viability, % at 10 µM | 6% of 85,000 active;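 active = viability at or below 40%; inactive = viability above 40%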;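 note: multidrug resistant small cell line overexpressing MRP-1 efflux transporter; 100% = mean luminescence of untreated control wells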
Jurkat viability: cytotoxicity toward Jurkat T cells, primary screen, cytotoxicity control, cell-based, Jurkat E6.1, 60K MLSMR library; inhibition, % at 4 µM; 1.2% of 56,000 active; AID 463, 2006; Jurkat E6.1 viability, ATP luminescence, 48 h;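 active = inhibition above the mean inhibition of all tested compounds plus 3 SD, cut at about 28% in these data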
An asterisk follows results filed as active; / = no result given.

SMILES	Fibroblast inh	HUVEC prolif 384	H69AR growth 86K	Jurkat viability
CCC1=Nc2cc(C(=O)NCCCOC)ccc2Sc2ccccc21	58.3	45.6	32.4*	/
Cc1cccc(NC(=O)C2CC(=O)N(c3ccccc3)C2)c1C (configuration not stated)	105.1	101.4	97.3	/
CCOC(=O)NCc1ccc(S(=O)(=O)Nc2c(C)cccc2C)cc1	93.9	95.8	100.2	/
COc1cc(/C=c2\sc3n(c2=O)C(c2ccccc2)C(c2ccccc2)=NN=3)ccc1O (configuration not stated)	100.6	97.0	63.6	/
CN(Cc1ccccc1)S(=O)(=O)c1ccc(C(=O)Nc2nnc(C3CC3)o2)cc1	/	/	/	100.3*
CCN(CCNC(=O)Nc1ccc(Cl)cc1)c1ccccc1	96.2	102.5	7.2*	7.2
COc1ccc(N=c2ssnc2Cl)cc1	63.4	91.9	1.3*	/
COC(=O)/C=C1\C(=O)N(c2nc3ccccc3s2)C(=S)N1c1ccc(F)cc1	49.7*	64.4	46.3	/
c1ccc(N2CCN(c3ccccc3)C2c2cccs2)cc1	108.0	102.3	95.1	-5.5
CCOC(=O)c1sc(NC(=O)c2ccc(Cl)s2)cc1C	104.4	67.3	97.5	-2.6
O=C(NC1CC1)c1cc2c(s1)-c1ccccc1OC2	96.1	80.1	90.1	37.6*
COc1ccc(C(=O)Nc2nc3cc(OC)c(OC)cc3c(=O)[nH]2)cc1	77.7	56.6	13.3*	6.2
CCN(CC)c1ccc(Nc2nc(N3CCOCC3)c3ccccc3n2)cc1	88.1	81.0	31.8*	/
CCN(CC)S(=O)(=O)c1ccc(NC(=O)C(OC)c2ccccc2)cc1 (configuration not stated)	95.8	84.1	83.8	4.8
COc1cc(C2SCC(=O)N2CCCN(C)C)cc(OC)c1OC (configuration not stated)	104.9	97.3	88.9	/
CCCCCc1c(O)nc(SCC(=O)O)[nH]c1=O	/	100.4	101.7	/
CCC(Sc1nc2n[nH]c(C)c2c(=N)n1-c1ccc(C)c(Cl)c1)C(=O)N1CCOCC1 (configuration not stated)	75.1	57.8	25.6*	1.1
O=C(CSc1nc2ccccc2s1)c1cc2ccccc2o1	98.4	119.0	92.3	/
O=C(CC1CCCCC1)Nc1ncn[nH]1	96.5	100.4	86.1	/
COc1ccc(OC)c(NC(=O)C2CCCN(S(=O)(=O)c3cccc4nsnc34)C2)c1 (configuration not stated)	93.2	85.9	39.8*	1.6
Nc1c(C(=O)OCC2CCCO2)c2nc3ccccc3nc2n1C1CCCC1 (configuration not stated)	70.5	53.7	14.6*	5.7
Cc1ccc(N2C(N)=C(C#N)C(c3cccnc3)C3=C2CC(C)(C)CC3=O)cc1 (configuration not stated)	78.7	87.0	23.5*	1.8
O=C(CCN1CCc2ccccc2C(c2ccccc2)C1)c1ccc2c(c1)OCCO2 (configuration not stated)	90.8	86.1	1.6*	/
CCCn1c(N2CCN(S(=O)(=O)Cc3ccccc3)CC2)nc2ccccc21	57.0	77.4	39.2*	6.6
CCCN(CCC)S(=O)(=O)c1ccc(NC(=O)COc2ccccc2)cc1	97.7	90.0	71.1	/
SMILES	Fibroblast inh	HUVEC prolif 384	H69AR growth 86K	Jurkat viability
CC(/C(O)=C(\C#N)c1nc2ccccc2n1C)N1C(=O)c2ccccc2C1=O (configuration not stated)	100.6	100.2	98.7	/
COc1cccc(CNCCSc2nnnn2C)c1OC	97.1	95.4	97.9	/
COc1ccc(C2=Nn3c(nnc3C3CCCCC3)SC2)cc1OC	41.1*	81.7	14.5*	/
O=C(Nc1nnc(CCN2CCOCC2)s1)C1CCCCC1	103.2	81.0	90.1	-1.3
Nc1nonc1-c1nc2ccccc2n1Cc1ccc(F)cc1Cl	55.5	57.0	39.0*	4.2
Cn1c(C(C#N)C(=O)c2sc3ccccc3c2Cl)nc2ccccc21 (configuration not stated)	90.2	78.3	17.1*	5.5
Oc1ccc(-c2nnc(SCC3CCCCC3)o2)cc1	102.3	86.7	34.6*	21.4
Cc1cc(C)c(NC(=O)CN2C(=O)NC3(CCCCC3)C2=O)c(Cl)c1	88.5	81.4	28.7*	-5.8
Cc1nnc2sc(-c3ccc(NC(=O)c4ccc(-c5ccc(Cl)cc5Cl)o4)cc3)nn12	59.1	28.4*	8.2*	-1.1
Cc1ccc(O)c(-c2cc(C(F)(F)C(F)F)[nH]n2)c1	93.2	79.0	42.4	/
O=C(CSc1n[nH]c(-c2cccs2)n1)N1CCCc2ccccc21	99.3	90.7	85.9	/
CCOc1ccccc1NC(=O)/C=C/C(N)=O	89.6	95.4	1.3*	/
Cc1cccc(-n2ncc3c(NCc4ccccn4)ncnc32)c1	113.6	100.6	88.6	-2.0
Cc1ccc2cc(CN(Cc3nnnn3C3CCCCC3)CC3CCCO3)c(=O)[nH]c2c1 (configuration not stated)	94.8	99.2	55.9	-4.8
CC1CC(=O)C=C(O)C1C(=O)OC(C)(C)C (configuration not stated)	98.1	102.0	104.5	7.4
O=C(O)c1ccc2c3c(ncnc13)-c1ccccc1C2=O	22.6*	40.9	64.9	5.5
Cc1cccc(Cn2c(=O)n(-c3ccc(CC(=O)NCc4ccco4)cc3)c(=O)c3sccc32)c1	86.8	88.8	20.3*	/
CCC(C)(C)n1nnnc1C(c1ccc(O)c(OC)c1)N1CCc2ccccc2C1 (configuration not stated)	86.7	93.6	34.1*	/
Cc1ccc2[nH]c(=O)c(CN(Cc3ccc4c(c3)OCO4)Cc3nnnn3C3CCCC3)cc2c1	87.1	65.0	11.4*	9.9
CCSc1nnc(-c2cccnc2)n1-c1ccc(Cl)c(C)c1	94.6	92.3	61.2	/
Cc1nc(N)c(C#N)c(-c2ccccc2)c1C	104.3	79.3	82.6	-1.3
Cc1nn(Cc2ccc(Cl)cc2)c(C)c1NC(=O)c1cc(-c2ccco2)on1	94.8	85.5	96.0	15.5
CCOC(=O)Cc1csc(SCc2nc3sc4c(c3c(=O)[nH]2)CCC4)n1	104.5	100.3	92.8	/
CCOC(=O)C1=C(Cc2ccc(F)cc2)C(=O)c2ccccc2C1=O	87.2	6.5*	0.8*	/
CCNc1nc(SCCOc2ccc(C)cc2)nc(N(C)C)n1	84.9	96.8	31.4*	2.5
SMILES	Fibroblast inh	HUVEC prolif 384	H69AR growth 86K	Jurkat viability
Cc1ccc(C(=O)N(c2ccccc2)C2CC(C)N(C(=O)c3ccco3)c3ccccc32)cc1 (configuration not stated)	86.5	93.1	80.5	/
CC#CCN(CC#CC)S(=O)(=O)c1ccc(-n2cnnn2)c(OC)c1	99.3	87.8	86.4	2.7
Clc1ccc(OCc2nn3c(C4CCCCC4)nnc3s2)cc1	102.4	102.2	82.0	0.3
COc1ccc(Cl)cc1NC(=O)NCCCl	99.6	92.1	92.1	/
Cc1cccc2c1N1C(=O)c3c(C(=O)O)cccc3C1CC2C (configuration not stated)	100.5	93.8	98.5	/
CCC(C)(C)c1ccc(OCCN2C(=O)NC(C)(C)C2=O)cc1	90.2	89.3	66.3	/
